# In publication PMC3076632 (Journal of medicinal chemistry, 2011):
# Experiments:
# Format in all cases: cell-based
# [1] = tested on: CD11b in the granulocytic population in whole human blood; test: CD11b flow cytometric assay in whole human blood; conditions: ex vivo whole human blood, granulocytes, 1 hour at 37°C, flow cytometry
# Method in brief: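 Fresh anticoagulated whole human blood was incubated with graded dilutions of test compound for 1 h at 37°C, with saline negative controls. Samples were chilled on ice for 15 min, then stained with anti-CD11b/Mac-1 antibody for 30 min on ice so that only surface CD11b was labelled. Erythrocytes were lysed and leukocytes fixed in one step in pre-warmed lyse/fix buffer, then washed twice (200 g, 5 min). Single-colour PE flow cytometry, 20,000 gated events.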
# human Nod1 = molecular target: T1, human Nod1 (Homo sapiens, UniProt Q9Y239); test: NF-κB induction in HEK-Blue cells; conditions: for Nod1-agonistic activity (in words): primary screen, NF-κB induction
# T1 sequence (Q9Y239 1-953): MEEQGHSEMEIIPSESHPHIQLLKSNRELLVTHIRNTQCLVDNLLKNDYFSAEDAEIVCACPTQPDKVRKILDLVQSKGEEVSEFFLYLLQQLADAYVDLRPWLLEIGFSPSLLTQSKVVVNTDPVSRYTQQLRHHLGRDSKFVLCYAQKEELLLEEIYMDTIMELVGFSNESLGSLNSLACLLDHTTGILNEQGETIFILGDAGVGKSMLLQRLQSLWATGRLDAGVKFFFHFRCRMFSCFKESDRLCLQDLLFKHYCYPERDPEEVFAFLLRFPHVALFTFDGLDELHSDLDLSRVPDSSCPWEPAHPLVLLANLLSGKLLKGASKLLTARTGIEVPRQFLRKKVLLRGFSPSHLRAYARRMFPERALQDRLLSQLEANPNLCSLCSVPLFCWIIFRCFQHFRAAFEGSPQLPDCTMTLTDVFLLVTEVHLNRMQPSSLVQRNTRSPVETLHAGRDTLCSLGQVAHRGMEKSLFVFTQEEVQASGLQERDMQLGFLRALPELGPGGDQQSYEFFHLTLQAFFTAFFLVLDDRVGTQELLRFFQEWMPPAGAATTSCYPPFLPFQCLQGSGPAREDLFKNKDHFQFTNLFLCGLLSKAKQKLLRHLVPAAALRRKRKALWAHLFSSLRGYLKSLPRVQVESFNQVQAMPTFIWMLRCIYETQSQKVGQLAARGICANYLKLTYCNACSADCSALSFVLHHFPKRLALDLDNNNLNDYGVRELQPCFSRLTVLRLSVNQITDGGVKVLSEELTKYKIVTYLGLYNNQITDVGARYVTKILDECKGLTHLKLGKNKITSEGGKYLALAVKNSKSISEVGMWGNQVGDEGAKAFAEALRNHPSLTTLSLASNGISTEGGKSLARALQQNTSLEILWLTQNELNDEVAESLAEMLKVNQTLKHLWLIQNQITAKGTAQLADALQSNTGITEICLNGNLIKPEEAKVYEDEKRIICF
# Method in brief: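 HEK-Blue cells stably express secreted alkaline phosphatase (sAP) under NF-κB/AP-1 promoters. Cells were grown to confluency, then exposed to graded concentrations of test compound. Extracellular sAP in the supernatant, taken as proportional to Nod1-mediated NF-κB induction, was measured spectrophotometrically at 620 nm with an alkaline phosphatase-specific chromogen in the detection medium.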
# [2] = tested on: p38 MAPK in the granulocytic population in whole human blood; test: Phosflow flow cytometric assay for p38MAPK in whole human blood; conditions: ex vivo whole human blood, granulocytes, 15 minutes at 37°C, flow cytometry
# Method in brief: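 Heparinised fresh whole human blood was exposed to graded concentrations of test compound in saline for 15 min at 37°C. One-step erythrocyte lysis and leukocyte fixation, wash (500 g, 8 min), permeabilisation in ice-cold methanol for 30 min, two PBS washes. Staining for 60 min with PE-anti-phospho-p38 (pT180/pY182) mAb or matched PE mouse IgG1κ isotype control. Single-colour PE flow cytometry, 20,000 gated events.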
# Human PBMCs = test: Transcriptomal profiling; conditions: 20 μg/mL
# Method in brief: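 PBMCs from fresh heparinised human blood were stimulated with test compound at 20 μg/mL for 2 h; total RNA was extracted from treated and negative-control samples. 4 μg RNA per sample was hybridised to U133 plus 2.0 arrays. Chips passed QC (5′/3′ ratio < 3.0), were scaled to target intensity 500 and normalised, with absent-call genes filtered. Differential expression was defined as ≥2-fold change versus negative control.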
Nod1-agonistic activity (in words) (human Nod1),SMILES,CD11b upregulation (in words) [1],p38 MAPK upregulation (in words) [2],other results
inactive,"N[C@H](CCC(=O)N[C@H](CCC[C@H](N)C(=O)O)C(=O)O)C(=O)O [γ-glutamyl-meso-diaminopimelic acid, reference compound]",inactive,inactive,–
abrogation of activity,"CCCCCCCCCCCC(=O)N[C@H](CCC(=O)NC(CCCCC(=O)O)C(=O)O)C(=O)O (stereo partly drawn) [Compound 67, 2-((R)-4-carboxy-4-dodecanamidobutanamido)heptanedioic acid]",–,–,–
bereft of any activity,"CCCCCCCCCCCC(=O)N[C@H](CCC(=O)N[C@H](CCCCN)C(=O)O)C(=O)O [Compound 73, (R)-6-Amino-2-((R)-4-carboxy-4-dodecanamidobutanamido) hexanoic acid]",–,–,–
–,"CCCCCCCCCCCCN(CCCCCCCCCCCC)[C@H](CCC(=O)NC(CCCC(N)C(=O)O)C(=O)O)C(=O)O (stereo partly drawn) [Compound 27, 2-Amino-6-((R)-4-carboxy-4-(didodecylamino)butanamido) heptanedioic acid]",more potent than 16,more potent than 16,"pathway analysis of induced gene transcripts (in words) (Human PBMCs; IPA pathway analysis): activation of pathways involving signaling mediated by Triggering Receptor Expressed on Myeloid Cells 1; Fold change IL1B (interleukin 1, beta), up (Human PBMCs; probe set 39402_at, two hours, up): 4.45 fold; Fold change IL1RN (interleukin 1 receptor antagonist), up (Human PBMCs; probe set 212659_s_at, two hours, up): 8.19 fold; Fold change IL1RN (interleukin 1 receptor antagonist), up (Human PBMCs; probe set 216243_s_at, two hours, up): 7.54 fold; Fold change IL1RN (interleukin 1 receptor antagonist), up (Human PBMCs; probe set 216244_at, two hours, up): 8.27 fold"
–,"CCCCCCCCCCCC(=O)N[C@H](CCC(=O)NC(CCCC(N)C(=O)O)C(=O)O)C(=O)O (stereo partly drawn) [Compound 16, 2-Amino-6-((R)-4-carboxy-4-dodecanamidobutanamido) heptanedioic acid]",upregulated in a dose-dependent manner,upregulated in a dose-dependent manner,EC50 (human Nod1): ~0.03 nM
abrogation of activity,"CCCCCCCCCCCC(=O)N[C@H](CCC(=O)NCCCCCN)C(=O)O [Compound 69, (R)-5-((5-Aminopentyl)amino)-2-dodecanamido-5-oxopentanoic acid]",–,–,–
